Experimental data published in ChEMBL document CHEMBL4257566, “Design, synthesis and structure-based optimization of novel isoxazole-containing benzamide derivatives as FtsZ modulators” (Eur J Med Chem, 2018).
In brackets after ≈: the same amount, converted by molar mass.

Experiments:
[1] = system: Staphylococcus aureus; test: Antibacterial activity against Staphylococcus aureus; format: functional
Outline: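 CLSI broth microdilution: log-phase bacteria added to 2-fold serial dilutions (64 to 0.125 µg/mL) in cation-adjusted Mueller-Hinton broth, incubated aerobically 24 h at 37 °C. MIC read by turbidity as the last well showing no growth.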

[2] = system: Bacillus subtilis; test: Antibacterial activity against Bacillus subtilis ATCC 9372 after 24 hrs by broth microdilution based CLSI method; format: functional; conditions: ATCC 9372, 24 h
[3] = system: Bacillus pumilus; test: Antibacterial activity against Bacillus pumilus CMCC63202 after 24 hrs by broth microdilution based CLSI method; format: functional; conditions: CMCC63202, 24 h
[4] = system: Staphylococcus aureus; test: Antibacterial activity against Staphylococcus aureus ATCC 25923 after 24 hrs by broth microdilution based CLSI method; format: functional; conditions: ATCC 25923, 24 h
[5] = system: Staphylococcus aureus; test: Antibacterial activity against methicillin-resistant Staphylococcus aureus ATCC 43300 after 24 hrs by broth microdilution based CLSI method; format: functional; conditions: ATCC 43300, 24 h
[6] = system: Staphylococcus aureus; test: Antibacterial activity against clinical isolate of penicillin-resistant Staphylococcus aureus after 24 hrs by broth microdilution based CLSI method; format: functional
[7] = system: Escherichia coli; test: Antibacterial activity against Escherichia coli ATCC 25922 after 24 hrs by broth microdilution based CLSI method; format: functional; conditions: ATCC 25922, 24 h
[8] = system: Pseudomonas aeruginosa; test: Antibacterial activity against Pseudomonas aeruginosa ATCC 27853 after 24 hrs by broth microdilution based CLSI method; format: functional; conditions: ATCC 27853, 24 h
[9] = system: Bacillus subtilis; test: Potency index, ratio of PC190723 MIC to test compound MIC for antibacterial activity against Bacillus subtilis ATCC 9372 after 24 hrs by broth microdilution based CLSI method
[10] = system: HeLa; test: Cytotoxicity in human HeLa cells assessed as reduction in cell viability after 36 hrs by MTT assay; format: cell-based
Outline: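 HeLa cells seeded at 10⁴ cells/well and left overnight, then exposed to compound for 36 h. MTT (5 mg/mL solution) added for 4 h at 37 °C, medium replaced by DMSO for 10 min, absorbance read at 570 nm.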

MIC [1]	SMILES	MIC [2]	MIC [3]	MIC [4]	MIC [5]	MIC [6]	MIC [7]	MIC [8]	Ratio [9]	IC50 [10]
1 µg/mL (≈ 3.55 µM)	CC(C)(C)c1ccc(-c2ccc(CNC(=N)N)cc2)cc1									
32 µg/mL (≈ 122 µM)	NC(=O)c1c(F)ccc(OCc2ccccc2)c1F									
	CCCCc1ccc(-c2cc(COc3ccc(F)c(C(N)=O)c3F)on2)cc1	0.03 µg/mL (≈ 0.0776 µM)	0.25 µg/mL (≈ 0.647 µM)	> 64 µg/mL	2 µg/mL (≈ 5.18 µM)	> 64 µg/mL	> 64 µg/mL	> 64 µg/mL	>16	
4 µg/mL (≈ 14 µM)	CCCCC(CC)COc1ccc(F)c(C(N)=O)c1F (stereo not given)									
	Cc1cc(C(C)(C)C)cc(C)c1-c1cc(COc2ccc(F)c(C(N)=O)c2F)no1	> 64 µg/mL	0.06 µg/mL (≈ 0.145 µM)	1 µg/mL (≈ 2.41 µM)	2 µg/mL (≈ 4.83 µM)	2 µg/mL (≈ 4.83 µM)	> 64 µg/mL	> 64 µg/mL		> 128 µg/mL
16 µg/mL (≈ 50.6 µM)	Nc1nonc1C(=O)N/N=C/c1cc(Cl)cc(Cl)c1O									
	NC(=O)c1c(F)ccc(OCc2cc(-c3ccc(Cl)cc3)no2)c1F	4 µg/mL (≈ 11 µM)	> 64 µg/mL	> 64 µg/mL	> 64 µg/mL	> 64 µg/mL	> 64 µg/mL	> 64 µg/mL		
	NC(=O)c1c(F)ccc(OCc2cc(-c3ccccc3)on2)c1F	64 µg/mL (≈ 194 µM)	> 64 µg/mL	> 64 µg/mL	> 64 µg/mL	> 64 µg/mL	> 64 µg/mL	> 64 µg/mL		
	CCCOc1cccc(-c2cc(COc3ccc(F)c(C(N)=O)c3F)no2)c1	4 µg/mL (≈ 10.3 µM)	> 64 µg/mL	> 64 µg/mL	> 64 µg/mL	> 64 µg/mL	> 64 µg/mL	> 64 µg/mL		
	CCOc1cccc(-c2cc(COc3ccc(F)c(C(N)=O)c3F)no2)c1	32 µg/mL (≈ 85.5 µM)	> 64 µg/mL	> 64 µg/mL	> 64 µg/mL	> 64 µg/mL	> 64 µg/mL	> 64 µg/mL		
	CCCOc1ccc(-c2cc(COc3ccc(F)c(C(N)=O)c3F)no2)cc1	> 64 µg/mL	> 64 µg/mL	> 64 µg/mL	> 64 µg/mL	> 64 µg/mL	> 64 µg/mL	> 64 µg/mL		
	CCCCCc1ccc(-c2cc(COc3ccc(F)c(C(N)=O)c3F)on2)cc1	1 µg/mL (≈ 2.5 µM)	> 64 µg/mL	> 64 µg/mL	> 64 µg/mL	> 64 µg/mL	> 64 µg/mL	> 64 µg/mL		
	CCCOc1ccc(-c2cc(COc3ccc(F)c(C(N)=O)c3F)on2)cc1	16 µg/mL (≈ 41.2 µM)	> 64 µg/mL	> 64 µg/mL	> 64 µg/mL	> 64 µg/mL	> 64 µg/mL	> 64 µg/mL		
	COc1cc(-c2cc(COc3ccc(F)c(C(N)=O)c3F)on2)cc(OC)c1OC	> 64 µg/mL	> 64 µg/mL	> 64 µg/mL	> 64 µg/mL	> 64 µg/mL	> 64 µg/mL	> 64 µg/mL		
	COc1cccc(-c2cc(COc3ccc(F)c(C(N)=O)c3F)no2)c1	64 µg/mL (≈ 178 µM)	> 64 µg/mL	> 64 µg/mL	> 64 µg/mL	> 64 µg/mL	> 64 µg/mL	> 64 µg/mL		
	NC(=O)c1c(F)ccc(OCc2cc(/C=C/c3ccccc3)no2)c1F	8 µg/mL (≈ 22.5 µM)	> 64 µg/mL	> 64 µg/mL	> 64 µg/mL	> 64 µg/mL	> 64 µg/mL	> 64 µg/mL		
	Cc1ccc(-c2cc(COc3ccc(F)c(C(N)=O)c3F)no2)cc1	64 µg/mL (≈ 186 µM)	> 64 µg/mL	> 64 µg/mL	> 64 µg/mL	> 64 µg/mL	> 64 µg/mL	> 64 µg/mL		

SMILES	MIC [1]	MIC [2]	MIC [3]	MIC [4]	MIC [5]	MIC [6]	MIC [7]	MIC [8]	Ratio [9]	IC50 [10]
NC(=O)c1c(F)ccc(OCc2nc3cc(Cl)cnc3s2)c1F	1 µg/mL (≈ 2.81 µM)	0.5 µg/mL (≈ 1.41 µM)	0.5 µg/mL (≈ 1.41 µM)	1 µg/mL (≈ 2.81 µM)	1 µg/mL (≈ 2.81 µM)	1 µg/mL (≈ 2.81 µM)	> 64 µg/mL	> 64 µg/mL		
